Experimental data as given in ChEMBL document CHEMBL3853270, “Influence of Birch Bark Triterpenes on Keratinocytes and Fibroblasts from Diabetic and Nondiabetic Donors” (2016).
Activity calls are given as the source filed them. No cut-off for these calls is given here.

Tests used:
Keratinocyte [1] = assay: Effect on growth factor related gene expression in non-diabetic adult human primary keratinocytes assessed as PDGFB mRNA levels at 9.81 uM after 6 hrs by qPCR analysis; assay type: functional
How it was run: (§1)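 Primary human keratinocytes (nondiabetic young or adult, diabetic adult donors) were exposed to compound for 6 h, with 0.1% DMSO as solvent control. Total RNA came from 400 000 cells per sample and was assayed on a Fluidigm Biomark high-throughput qPCR chip. Results are fold change vs solvent control, from 2−4 independent experiments on two donors per group, with SD. Groups were compared by one-way ANOVA with Bonferroni post-test.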

Keratinocyte [2] = assay: Effect on growth factor related gene expression in non-diabetic adult human primary keratinocytes assessed as GDF15 mRNA levels at 1.96 uM after 6 hrs by qPCR analysis; assay type: functional; how it was run: as §1
[3] = Effect on wound healing activity in diabetic adult human primary keratinocytes assessed as upregulation of RANTES protein levels at 1.96 uM after 24 hrs by bead-based suspension array analysis; assay type: functional; settings: Keratinocyte
[4] = molecular target: Cell division control protein 42 homolog (Homo sapiens) (UniProt P60953); assay: Activation of Cdc42 in human diabetic primary keratinocytes at 10 nM after 20 mins by immunoblot method
How it was run: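 Keratinocytes from a diabetic adult donor; incubation 3 h for RhoA, 20 min for Cdc42 and Rac1. Lysates made in glycerol/Tris pH 7.4/NaCl/NP-40/MgCl2/PMSF buffer, spun at 4 °C. Active GTP-bound form pulled down on glutathione-sepharose with GST-Rhotekin (RhoA) or GST-PAK (Cdc42, Rac1) for 1 h at 4 °C. Total and pulled-down protein read by immunoblot with ECL; n = 3.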

Fibroblast [5] = assay: Effect on growth factor related gene expression in non-diabetic adult human primary fibroblasts assessed as VEGFA mRNA levels at 1.96 uM after 6 hrs by qPCR analysis; assay type: functional
How it was run: (§2)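 Primary human dermal fibroblasts (young or adult nondiabetic, adult diabetic donor) were treated for 6 h against a 0.1% DMSO solvent control. RNA from 320 000 cells per sample was measured by Fluidigm Biomark high-throughput qPCR. Values are fold change relative to solvent control, from four independent experiments, with SD. One-way ANOVA with Bonferroni post-test was applied.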

Fibroblast [6] = assay: Effect on antiinflammatory related gene expression in diabetic adult human primary fibroblasts assessed as SOCS3 mRNA levels at 1.96 uM after 6 hrs by qPCR analysis; assay type: functional
How it was run: (§3)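 Primary dermal fibroblasts from one nondiabetic young, one nondiabetic adult and one diabetic adult donor; 320 000 cells per sample, 6 h at 1.96 or 9.81 μM. RNA measured on a high-throughput qPCR chip. Fold change versus 0.1% DMSO control, four independent experiments, SD, one-way ANOVA with Bonferroni post-test.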

[7] = Effect on wound healing activity in diabetic adult human primary fibroblasts assessed as upregulation of MIF protein levels at 1.96 uM after 24 hrs by bead-based suspension array analysis; assay type: functional; settings: Fibroblast
[8] = Effect on wound healing activity in non-diabetic adult human primary fibroblasts assessed as upregulation of MIF protein levels at 1.96 uM after 24 hrs by bead-based suspension array analysis; assay type: functional; settings: Fibroblast
[9] = Effect on wound healing activity in diabetic adult human primary keratinocytes assessed as upregulation of MIP1alpha protein levels at 1.96 uM after 24 hrs by bead-based suspension array analysis; assay type: functional; settings: Keratinocyte
Keratinocyte [10] = assay: Effect on ECM related gene expression in non-diabetic adult human primary keratinocytes assessed as FBN1 mRNA levels at 9.81 uM after 6 hrs by qPCR analysis; assay type: functional
How it was run: (§4)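 Primary keratinocytes from nondiabetic young and adult and diabetic adult donors; 400 000 cells per sample, 6 h exposure at 1.96 or 9.81 μM. RNA extracted and read on a high-throughput qPCR chip. Results are fold change versus 0.1% DMSO solvent control from 5−7 independent experiments over two donors per group, SD, one-way ANOVA with Bonferroni post-test.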

Fibroblast [11] = assay: Effect on chemokines related gene expression in diabetic adult human primary fibroblasts assessed as WDR26 mRNA levels at 9.81 uM after 6 hrs by qPCR analysis; assay type: functional
Keratinocyte [12] = assay: Effect on cellular connection related gene expression in diabetic adult human primary keratinocytes assessed as GJB2 mRNA levels at 1.96 uM after 6 hrs by qPCR analysis; assay type: functional
[13] = Effect on wound healing activity in non-diabetic adult human primary keratinocytes assessed as upregulation of RANTES protein levels at 1.96 uM after 24 hrs by bead-based suspension array analysis; assay type: functional; settings: Keratinocyte
Keratinocyte [14] = assay: Effect on growth factor related gene expression in non-diabetic adult human primary keratinocytes assessed as PDGFB mRNA levels at 1.96 uM after 6 hrs by qPCR analysis; assay type: functional; how it was run: as §1
Fibroblast [15] = assay: Effect on chemokines related gene expression in diabetic adult human primary fibroblasts assessed as WDR26 mRNA levels at 1.96 uM after 6 hrs by qPCR analysis; assay type: functional
Keratinocyte [16] = assay: Effect on growth factor related gene expression in non-diabetic young human primary keratinocytes assessed as PDGFB mRNA levels at 1.96 uM after 6 hrs by qPCR analysis; assay type: functional; how it was run: as §1
Keratinocyte [17] = assay: Effect on pro-inflammatory related gene expression in diabetic adult human primary keratinocytes assessed as IL6 mRNA levels at 9.81 uM after 6 hrs by qPCR analysis; assay type: functional
Keratinocyte [18] = assay: Effect on growth factor related gene expression in non-diabetic adult human primary keratinocytes assessed as GDF15 mRNA levels at 9.81 uM after 6 hrs by qPCR analysis; assay type: functional; how it was run: as §1
Fibroblast [19] = assay: Effect on chemokines related gene expression in non-diabetic adult human primary fibroblasts assessed as WDR26 mRNA levels at 1.96 uM after 6 hrs by qPCR analysis; assay type: functional
Fibroblast [20] = assay: Effect on chemokines related gene expression in diabetic adult human primary fibroblasts assessed as CCL2 mRNA levels at 9.81 uM after 6 hrs by qPCR analysis; assay type: functional
Keratinocyte [21] = assay: Effect on pro-inflammatory related gene expression in non-diabetic adult human primary keratinocytes assessed as IL6 mRNA levels at 9.81 uM after 6 hrs by qPCR analysis; assay type: functional
[22] = Effect on wound healing activity in non-diabetic adult human primary keratinocytes assessed as upregulation of IL8 protein levels at 1.96 uM after 24 hrs by bead-based suspension array analysis; assay type: functional; settings: Keratinocyte
Keratinocyte [23] = assay: Effect on wound healing activity in non-diabetic adult human primary keratinocytes assessed as increase in soluble gp130 part of IL6 receptor protein levels at 1.96 uM after 24 hrs by bead-based suspension array analysis; assay type: functional
Keratinocyte [24] = assay: Effect on MMP1 mRNA expression levels in non-diabetic adult human primary keratinocytes at 1.96 uM after 6 hrs by qPCR analysis; assay type: functional; how it was run: as §4
Fibroblast [25] = assay: Effect on MMP1 mRNA expression levels in non-diabetic adult human primary fibroblasts at 9.81 uM after 6 hrs by qPCR analysis; assay type: functional; how it was run: as §3
Fibroblast [26] = assay: Effect on growth factors related gene expression in non-diabetic young human primary fibroblasts assessed as FGF2 mRNA levels at 9.81 uM after 6 hrs by qPCR analysis; assay type: functional; how it was run: as §2
Fibroblast [27] = assay: Effect on antiinflammatory related gene expression in non-diabetic young human primary fibroblasts assessed as SOCS3 mRNA levels at 1.96 uM after 6 hrs by qPCR analysis; assay type: functional; how it was run: as §3
[28] = Effect on wound healing activity in diabetic adult human primary keratinocytes assessed as upregulation of MIF protein levels at 1.96 uM after 24 hrs by bead-based suspension array analysis; assay type: functional; settings: Keratinocyte

Cell division control protein 42 homolog (Homo sapiens), sequence (P60953 whole entry, looked up): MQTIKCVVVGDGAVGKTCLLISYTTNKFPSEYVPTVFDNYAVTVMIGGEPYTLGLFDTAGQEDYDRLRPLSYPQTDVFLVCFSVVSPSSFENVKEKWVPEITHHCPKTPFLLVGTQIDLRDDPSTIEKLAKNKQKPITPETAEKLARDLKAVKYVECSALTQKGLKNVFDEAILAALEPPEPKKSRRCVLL

Compound: C=C(C)[C@@H]1CC[C@]2(CO)CC[C@]3(C)[C@H](CC[C@@H]4[C@@]5(C)CC[C@H](O)C(C)(C)[C@@H]5CC[C@]43C)[C@@H]12 [BETULIN]
- fold change (FC) (Keratinocyte [1]): 0.9
- fold change (FC) (Keratinocyte [2]): 1
- Activity [3]: Active
- Activity [4]: Active
- fold change (FC) (Fibroblast [5]): 1.4
- fold change (FC) (Fibroblast [6]): 2
- Activity [7]: Active
- Activity [8]: Active
- Activity [9]: Active
- fold change (FC) (Keratinocyte [10]): 0.7
- fold change (FC) (Fibroblast [11]): 1.2
- fold change (FC) (Keratinocyte [12]): 0.9
- Activity [13]: Active
- fold change (FC) (Keratinocyte [14]): 0.8
- fold change (FC) (Fibroblast [15]): 1.2
- fold change (FC) (Keratinocyte [16]): 1.2
- fold change (FC) (Keratinocyte [17]): 26
- fold change (FC) (Keratinocyte [18]): 1
- fold change (FC) (Fibroblast [19]): 0.9
- fold change (FC) (Fibroblast [20]): 1.7
- fold change (FC) (Keratinocyte [21]): 24.1
- Activity [22]: Active
- Activity (Keratinocyte [23]): Active
- fold change (FC) (Keratinocyte [24]): 1
- fold change (FC) (Fibroblast [25]): 2.3
- fold change (FC) (Fibroblast [26]): 1.8
- fold change (FC) (Fibroblast [27]): 3
- Activity [28]: Active
